A selection: hits, their analogues and other compounds. The true share with any hit is near 0.68%.
TNAP act hi DEA: TNAP activators at high phosphate acceptor level, primary screen, biochemical, luminescence, uHTS | AID 1136, 2008 | 200,000 tested, under 10 active | activation factor at 20 µM | Alkaline phosphatase, tissue-nonspecific isozyme (Homo sapiens), P05186 | purified TNAP, CDP-star luminescence, 1 M DEA, 30 min; hits give high values; 0 = EDTA background, 1 = DMSO-only activity;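 active = activation factor at least 2 at 20 µM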
Target sequence (P05186 whole entry, looked up): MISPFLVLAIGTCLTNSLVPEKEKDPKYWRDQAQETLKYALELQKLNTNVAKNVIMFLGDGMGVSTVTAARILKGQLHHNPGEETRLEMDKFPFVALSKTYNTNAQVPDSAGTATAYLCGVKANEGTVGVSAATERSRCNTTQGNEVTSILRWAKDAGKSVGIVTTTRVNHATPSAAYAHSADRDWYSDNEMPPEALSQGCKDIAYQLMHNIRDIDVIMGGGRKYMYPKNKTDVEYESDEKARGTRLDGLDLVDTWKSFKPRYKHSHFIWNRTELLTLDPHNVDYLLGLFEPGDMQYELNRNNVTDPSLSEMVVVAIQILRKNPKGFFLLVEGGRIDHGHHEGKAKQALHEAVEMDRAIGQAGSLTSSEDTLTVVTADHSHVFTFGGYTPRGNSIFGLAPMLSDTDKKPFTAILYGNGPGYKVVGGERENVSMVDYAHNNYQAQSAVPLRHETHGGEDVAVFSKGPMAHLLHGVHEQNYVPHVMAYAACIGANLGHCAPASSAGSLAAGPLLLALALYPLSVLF
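Control set: EDTA negative control, DMSO positive control / Assay system: human TNAP / Quantity: TNAP 1/800 final / Evaluation: TNAP activation factor scaled between EDTA and DMSO control wells / Measured by: luminescent substrate turnover signal / Compound dosing: one dose, 20 µM / Times: 30 min enzyme reaction at room temperature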
TNAP inh hiacc: human TNAP enzyme inhibitors, primary screen, biochemical, luminescent, high phosphate acceptor level, uHTS; Alkaline phosphatase, tissue-nonspecific isozyme (Homo sapiens), P05186; purified TNAP, CDP-star luminescence, 1 M DEA; inhibition, % at 20 µM; 200,000 tested, 0.03% active;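 active = over 50% inhibition of tissue-nonspecific alkaline phosphatase at 20 µM in the single-dose screen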
Pf gametocyte: late stage P. falciparum gametocyte viability inhibitors, primary screen, ATP luminescence, HTS | P. falciparum stage V gametocytes, 24 h | AID 743093, 2013 | 150,000 tested, 0.065% active | inhibition, % at 10.9 µM;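 active = inhibition above the mean plus 3 SD of compounds within the control limits, set per campaign, cut at about 38% in these data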
TNAP inh noacc: human TNAP enzyme inhibitors, primary screen, biochemical, luminescent, no phosphate acceptor, uHTS; Alkaline phosphatase, tissue-nonspecific isozyme (Homo sapiens), P05186; purified TNAP, CDP-star luminescence, 30 min; inhibition, % at 20 µM; 200,000 tested, 0.26% active; AID 1012, 2008;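 active = tissue-nonspecific alkaline phosphatase inhibition above about 50% at 20 µM in the single-dose screen, limit read from the data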
Efa HMGR inh: inhibitors of E. faecalis class II HMGR, primary screen, biochemical, Enterococcus faecalis; HMG-CoA reductase (Enterococcus faecalis, mvaE); purified E. faecalis HMGR, NADPH absorbance 340 nm kinetic; inhibition, % at 10 µM; 190,000 tested, 0.41% active; AID 1066, 2008;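 active = inhibition above a set limit, the median over all tested compounds plus 3 SD, cut at about 9.5% in these data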;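 note: enzyme runs in reverse so mevalonate oxidation gives rising NADPH absorbance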
Furin inhibitor: human furin inhibitors, primary screen, biochemical, fluorescence intensity. P09958. purified furin, fluorogenic substrate cleavage. inhibition, % at 20 µM or 30 µM. 220,000 tested, 0.061% active. AID 463115, 2010; in the data active = inhibition above about 25%
A number is an active result; - = inactive; . = no result given.

SMILES	TNAP act hi DEA	TNAP inh hiacc	Pf gametocyte	TNAP inh noacc	Efa HMGR inh	Furin inhibitor
CCOC(=O)/C(C#N)=C\c1cccnc1	-	-	-	-	-	-
COc1ccc(Cn2c(C)c(C)c(C#N)c2NC(=O)Nc2ccc(Cl)cc2)cc1	-	-	.	-	10.8	-
COc1cc(/C=C2\CC/C(=C\c3cc(OC)c(OC)c(OC)c3)C2=O)cc(OC)c1OC	-	-	-	-	-	-
CCN(CC)C(=O)CSc1nc2ncccc2[nH]1	-	-	.	-	-	-
COc1ccc(/C=C/C(=O)c2ccc(NC3=NCCCS3)cc2)cc1OC	-	-	-	-	10.4	-
O=C(Nc1ccccc1)N1CCc2scc[n+]2-c2ccccc21	-	-	-	70	-	-
CCc1ccc(NC(=O)CC2C(=O)Nc3c2c(=O)n(C)c(=O)n3C)cc1 (centres undefined)	-	-	.	-	12.0	-
CC(C)(C)C(=O)N1CCC[C@H]1C(O)(c1ccccc1)c1ccccc1	-	-	-	-	14	-
COc1cc(/C=N/NC(=O)c2cc(-c3ccc4c(c3)OCO4)n[nH]2)ccc1O	-	-	-	87.3	-	-
O=C(c1ccc([N+](=O)[O-])cc1)N1CCSC1c1ccccc1Cl (centres undefined)	-	-	-	-	11.4	-
O=C(CSc1ncn[nH]1)Nc1nc(-c2ccccc2)cs1	-	-	.	84.5	-	-
COC(=O)c1c(SCc2ccc(C#N)cc2)nc(=O)[nH]c1C	-	-	.	-	-	-
CCOC(=O)c1ccc2c(c1)[n+](CC)c(C)n2-c1ccccc1	-	-	-	-	-	-
O=C(/C(=N/N=C/c1ccc(O)c(O)c1)c1ccccc1)c1ccccc1	-	-	-	51	-	-
COc1ccc(CN2CCC(CO)(Cc3ccccc3C(F)(F)F)CC2)c(F)c1	-	-	-	-	10	-
CC(NC(=O)C1(c2cccs2)CCOCC1)c1ccccc1 (centres undefined)	-	-	-	-	-	-
COc1ccc(C2C(C(=O)Nc3cc(OC)c(OC)c(OC)c3)c3ccccc3C(=O)N2C)cc1OC (centres undefined)	-	-	-	-	-	-
O=C1NC(=O)c2cc(NC(=O)C3CCCO3)ccc21 (centres undefined)	-	-	-	-	-	-
C=C(C)CSc1nc2ncccc2[nH]1	-	-	-	65.8	-	-
O=C(NC1CCS(=O)(=O)C1)c1cc(-c2ccccc2)nc2ccccc12 (centres undefined)	-	-	-	-	-	-
COc1ccc(Cl)cc1C(=O)CSc1nnnn1C1CCCC1	-	-	.	-	-	-
CCOC(=O)C(C#N)C(c1cccnc1)c1c(C)[nH][nH]c1=O (centres undefined)	-	-	39.8	-	-	-
CCN(Cc1cc(=O)n2cc(Cl)c(C)c(Cl)c2n1)Cc1nc2ccccc2c(=O)[nH]1	-	-	-	-	10.4	-
O=C(NC1CCCC1)C(c1ccncc1)N(C(=O)Cc1cccs1)c1ccccc1 (centres undefined)	-	-	-	-	10	-
O=C(N/N=C/c1ccc([N+](=O)[O-])cc1)c1cc(-c2ccc3c(c2)OCO3)n[nH]1	.	.	-	.	.	-
SMILES	TNAP act hi DEA	TNAP inh hiacc	Pf gametocyte	TNAP inh noacc	Efa HMGR inh	Furin inhibitor
O=C(C1CC1)N1CCC(C(O)(c2ccccc2)c2ccccc2)CC1	-	-	-	-	-	-
Nc1nc(-c2ccc(Cl)cc2)nnc1-c1ccc(Br)cc1	-	-	-	-	-	-
O=CN1CCc2scc[n+]2-c2ccccc21	-	-	-	-	-	-
CC(C)CN(Cc1cc(=O)oc2cc(-c3ccccc3)c(O)cc12)CC(C)C	.	.	-	.	.	-
CCCC/C(O)=C1\C(=O)CCCC1=NCCc1c(C)[nH]c2ccc(OC)cc12	.	.	-	.	.	-
CCOc1ccc(-n2nc3c(-n4ncc(C#N)c4N)nnc(C)c3c2C)cc1	.	.	.	.	.	-
Cn1cccc1-c1cc(C(=O)N/N=C/c2cccc(O)c2)[nH]n1	-	-	-	95.8	-	-
Cn1ccc2c([N+](=O)[O-])cccc2c1=O	-	-	-	-	-	-
COC(=O)c1cc(=O)n(-c2ccc(F)cc2)c(=Nc2ccc(F)cc2)s1	-	-	.	-	11.2	-
CC(C)OCCCNC(=O)Nc1cccc2ccccc12	-	-	-	-	14.2	-
Cc1ccc(S(=O)(=O)/C(C#N)=C/c2c(N3CCC(C(N)=O)CC3)nc3ccccn3c2=O)cc1	-	-	-	-	11.2	-
COc1ccc2c(c1)CCc1c-2n[nH]c1C(=O)O	-	-	-	86.1	-	-
COc1ccc(Cl)cc1C(=O)CSc1nnnn1C1CCCCC1	-	-	42.9	-	-	-
CC1CN(C(=O)Nc2ccccc2)c2ccccc2-[n+]2ccsc21 (centres undefined)	-	-	-	72	-	-
COc1cc(C(=O)NCc2nnc(SCC(=O)N3CCc4ccccc43)o2)cc(OC)c1OC	-	-	-	-	-	-
Cc1ccc(-n2cnc3sc(C)c(C)c3c2=O)cc1	-	-	-	-	13	-
Cc1ccc(C)c(OCCCC(=O)O)c1	-	-	.	-	-	-
O=C(COc1ccc2ccccc2c1)N1CCN(C(=O)c2ccco2)CC1	-	-	.	-	10.2	-
COC(=O)c1c(NC(C)=O)sc(C(=O)Nc2ccccc2)c1C	-	-	-	-	-	-
CCOC(=O)C1CCC(CNCc2ccccc2C)CC1 (centres undefined)	-	-	.	-	9.8	-
COC(=O)c1cc(=O)n(Cc2cccs2)c(=Nc2ccc(F)cc2)s1	-	-	.	-	-	-
CCCC(=O)Nc1sc(C(=O)Nc2cccc(N)c2)c(C)c1C(=O)OC	-	-	-	-	17	-
COc1ccc(CC2(CO)CCN(Cc3cccc4nccnc34)CC2)cc1	-	-	-	-	-	-
O=C1Nc2ccccc2/C1=N\N=C\c1ccc(O)c(O)c1	.	.	-	.	.	-
CCCCOc1ccc(-c2nc(SCC(N)=O)n[nH]2)cc1	-	-	-	-	-	-
COc1ccccc1C(=O)NCCn1cc(SCC(=O)Nc2cc(C)on2)c2ccccc21	-	-	-	-	13	-
COc1cc(/C=C2\COC/C(=C\c3cc(OC)c(OC)c(OC)c3)C2=O)cc(OC)c1OC	.	.	-	.	.	-
O=C(CSc1ncn[nH]1)NCCOc1ccccc1	-	-	.	-	-	-
C=CCSc1n[nH]c(-c2ccccc2)n1	-	-	-	76.3	-	-

Screening data (PubChem)
